esBAF inh = inhibitors of esBAF chromatin remodeling in mouse ES cells | Bmi1-luciferase knock-in reporter, 24 h; 100% = twice the neutral-well signal | reporter increase, % at 12.5 µM | 350,000 compounds, 2% hits; in the data active = activation above about 40%; inconclusive = no clear call, values can overlap the other calls;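 also: a rise in the Bmi1 reporter signal indicates esBAF inhibition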
HIV Env fusion = HIV envelope-mediated fusion inhibition; inhibition, % at 12.3 µM; HeLa-JRFL Env/CEM21 cell fusion, luciferase; 360,000 compounds, 1.1% hits;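 active = mean replicate inhibition score of at least 50 and every replicate individually at or above 50; inconclusive = only one of the two criteria met; inactive = mean below 50 and not all replicates reaching 50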
MITF TRPM1 HTS = activators of MITF-driven TRPM1 promoter activity in SK-MEL-5 cells. SK-MEL-5 TRPM1-promoter luciferase, 24 h; % of positive control, neutral wells = 0. activation, % at 12.5 µM. 300,000 compounds, 0.75% hits. AID 588334;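 active = mean activation of at least 80% with every replicate also reaching 80%; inconclusive = mean reaches 80% but some replicate falls short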
Wnt bcat act = activators of Wnt/beta-catenin signaling. Wnt/beta-catenin reporter cell assay, activator, plate reader. activation, % at 9.35 µM. 300,000 compounds, 1.2% hits. AID 743398; in the data active = activation above about 30%, passing the limit was not always enough; inconclusive = no clear call, values can overlap the other calls
Cneo AK release = causes C. neoformans cell lysis | adenylate kinase release luminescence, 4 h; normalised: neutral wells 0, clomiphene wells 100 | lysis activity, % at 15 µM | 360,000 compounds, 0.2% hits | AID 651654;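 active = mean lysis activity across replicates of at least 80%, whatever share of replicates individually reach that level; inactive = mean lysis activity below 80%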
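Assay system: log-phase C. neoformans yeast / Quantity: yeast cell density of 5 × 10^6 cells/mL / Medium: fresh YPD growth medium / Compound: single dose / Timing: static 4 h at 37 °C with compound, 1 h detection / Measured by: adenylate kinase release luminescence / Read-out: lysis from increased AK signal / Benchmarks: Clomiphene as positive lysis control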
ERAP1 inh = ERAP1 (human) enzyme inhibition; Q9NZ08; recombinant ERAP1, Leu-AMC fluorescence, 60 min; inhibition, % at 10.7 µM; 340,000 compounds, 0.15% hits; AID 652197;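 active = mean replicate inhibition of at least 30%, or all replicates individually reaching that 30% level; inactive = mean below 30% and not every replicate reaching it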
Target sequence (Q9NZ08 whole entry, looked up): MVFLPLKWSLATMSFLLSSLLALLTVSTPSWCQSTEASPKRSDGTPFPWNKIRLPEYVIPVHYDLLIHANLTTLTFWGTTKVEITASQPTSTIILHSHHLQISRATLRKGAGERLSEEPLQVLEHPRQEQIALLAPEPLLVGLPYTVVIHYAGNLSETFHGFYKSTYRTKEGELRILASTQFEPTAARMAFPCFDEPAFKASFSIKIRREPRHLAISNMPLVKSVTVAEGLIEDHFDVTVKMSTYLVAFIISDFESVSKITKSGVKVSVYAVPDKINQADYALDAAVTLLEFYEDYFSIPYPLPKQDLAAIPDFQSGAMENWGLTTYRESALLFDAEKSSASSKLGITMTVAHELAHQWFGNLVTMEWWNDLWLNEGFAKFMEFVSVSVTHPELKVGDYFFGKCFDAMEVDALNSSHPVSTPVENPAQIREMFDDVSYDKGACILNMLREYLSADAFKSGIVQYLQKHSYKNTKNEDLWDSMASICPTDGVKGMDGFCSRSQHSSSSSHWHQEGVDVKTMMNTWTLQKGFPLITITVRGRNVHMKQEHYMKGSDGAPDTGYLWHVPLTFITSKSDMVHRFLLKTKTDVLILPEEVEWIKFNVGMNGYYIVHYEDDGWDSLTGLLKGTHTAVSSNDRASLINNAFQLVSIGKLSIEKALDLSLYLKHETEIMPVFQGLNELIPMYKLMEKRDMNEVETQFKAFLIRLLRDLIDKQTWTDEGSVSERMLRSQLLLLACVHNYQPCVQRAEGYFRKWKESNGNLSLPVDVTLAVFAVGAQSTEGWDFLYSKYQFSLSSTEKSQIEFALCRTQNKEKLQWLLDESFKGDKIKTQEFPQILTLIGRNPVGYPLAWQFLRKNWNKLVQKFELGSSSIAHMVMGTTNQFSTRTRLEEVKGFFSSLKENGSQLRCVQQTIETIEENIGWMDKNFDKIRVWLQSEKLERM
esBAF Ring1 qPCR = confirmation of esBAF inhibitors: Ring1 de-repression in mouse ESCs. shares compounds with esBAF inh. mouse ESC E14, Ring1 mRNA RT-qPCR fold change. fold change at 33 µM. 550 tested, under 10 active;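 active = Ring1 gene expression raised more than 2-fold over untreated cells in both replicates at either tested dose; inconclusive = only one replicate above 2-fold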;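 also: Ring1 transcript normalised to actin housekeeping signal by TaqMan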
Fgf4 repress = esBAF inhibition confirmed by Fgf4 repression; shares compounds with esBAF inh; mouse ESC E14, Fgf4 mRNA qPCR fold change; hits give low values; Fgf4 expression fold change at 33 µM; 550 compounds, 4% hits; AID 743177;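 active = Fgf4 expression under 0.8 fold of control in both repeat measurements at one or both tested doses; inconclusive = under 0.8 fold in just a single repeat measurement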;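 also: Fgf4 transcript normalised to actin in duplex TaqMan qPCR; cells exposed to compound for 24 h before lysis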
esBAF Bmi1 qPCR = de-represses Bmi1 in mouse ESCs, confirming esBAF inhibition; shares compounds with esBAF inh; mouse ESE14 ES cells, Bmi1 mRNA qPCR fold; hits give high values; fold change at 33 µM; 550 tested, under 10 active; AID 743180;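 active = Bmi1 expression fold change above 6 at either tested concentration, seen in replicate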;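 also: higher fold means more Bmi1 de-repression and stronger esBAF inhibition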
A549 cytotox = A549 cell cytotoxicity. shares compounds with esBAF inh. plate reader. cell viability change % (negative = cytotoxic), % at 25 µM, hits read low. 550 tested, under 10 active. AID 743188; call rule not given here
HepG2 cytotox SP = HepG2 cell cytotoxicity at single point; shares compounds with esBAF inh; plate reader; hits give low values; activity change, negative = inhibition, % at 25 µM; 550 compounds, 4% hits; AID 743189; in the data active = activity change below about -50%
HEK293 cytotox SP = kills or reduces viability of HEK293 cells. 550 compounds, 3% hits. HEK293 cytotoxicity, plate reader. activity change, negative = inhibition, % at 25 µM, hits read low. shares compounds with esBAF inh; in the data active = activity change below about -38%, passing the limit was not always enough
Numbers stand for hits. In the library only some 3.5% were active in any assay of this set; here they are far more common.

Results for COc1cccc(/C=N/Nc2nccnc2Cl)c1O ?
HIV Env fusion: inactive; MITF TRPM1 HTS: inactive; Wnt bcat act: inactive; ERAP1 inh: inactive

Results for COc1ccc(CC(=O)N2CCC(c3ccccc3)C2)cc1 (stereo unspecified) ?
HIV Env fusion: inactive; MITF TRPM1 HTS: inactive; Wnt bcat act: inactive; ERAP1 inh: inactive

What do the screens show for `CC(C)NC(=O)N(C)C[C@@H]1Oc2c(NC(=O)Nc3ccccc3)cccc2C(=O)N([C@@H](C)CO)C[C@H]1C`?
esBAF inh: inactive; Cneo AK release: inactive; ERAP1 inh: inactive

Results for CCCCn1nnc(NC(=O)c2ccc(-c3cccc(Cl)c3)o2)n1 ?
esBAF inh: inactive; MITF TRPM1 HTS: inactive; Cneo AK release: inactive

How did Cc1cc2oc(=O)cc(CN3CCC(C)CC3)c2c(C)c1Cl do in these assays?
esBAF inh: 59; HIV Env fusion: inactive; Wnt bcat act: inactive; Cneo AK release: inactive; esBAF Ring1 qPCR: inactive; Fgf4 repress: inactive; esBAF Bmi1 qPCR: inactive; A549 cytotox: inactive; HepG2 cytotox SP: inactive; HEK293 cytotox SP: inactive

Results for C[C@H]1CN([C@@H](C)CO)C(=O)Cc2cc(NS(=O)(=O)c3cccs3)ccc2O[C@@H]1CN(C)Cc1ccc(C(F)(F)F)cc1 ?
esBAF inh: inactive; HIV Env fusion: inactive; Cneo AK release: inactive; ERAP1 inh: inactive

What do the screens show for `COc1cccc(OCc2cc(C(=O)N(C)Cc3nc4ccccc4[nH]3)no2)c1`?
esBAF inh: 69; HIV Env fusion: inactive; MITF TRPM1 HTS: inactive; Wnt bcat act: inactive; Cneo AK release: inactive; ERAP1 inh: inactive; esBAF Ring1 qPCR: inactive; Fgf4 repress: inconclusive; esBAF Bmi1 qPCR: inactive; A549 cytotox: inactive; HepG2 cytotox SP: inactive; HEK293 cytotox SP: inactive

How did N#Cc1ccc(Nc2nc(-c3ccccc3)cs2)cc1 do in these assays?
esBAF inh: 73.6; HIV Env fusion: inactive; Wnt bcat act: inactive; Cneo AK release: inactive; ERAP1 inh: inactive; esBAF Ring1 qPCR: inactive; Fgf4 repress: inactive; esBAF Bmi1 qPCR: inactive; A549 cytotox: inactive; HepG2 cytotox SP: inactive; HEK293 cytotox SP: inactive

What do the screens show for `COc1ccc(S(=O)(=O)N(C)C[C@H]2Oc3ccc(NS(=O)(=O)c4ccc(Cl)cc4)cc3CC(=O)N([C@@H](C)CO)C[C@H]2C)cc1`?
esBAF inh: inactive; HIV Env fusion: inactive; Cneo AK release: inactive

Results for Nc1cc2c3ccccc3ccc2c2ccccc12 ?
esBAF inh: 79; HIV Env fusion: inactive; MITF TRPM1 HTS: inactive; Wnt bcat act: inactive; ERAP1 inh: inactive; esBAF Ring1 qPCR: 0.64; Fgf4 repress: 0.48; esBAF Bmi1 qPCR: 37; A549 cytotox: inactive; HepG2 cytotox SP: inactive; HEK293 cytotox SP: -119

Results for Cc1ccnc(NC(=O)c2ccc3c(c2)C(=O)N(CC(C)C)C3=O)c1 ?
esBAF inh: 74.3; HIV Env fusion: inactive; MITF TRPM1 HTS: inactive; Wnt bcat act: inactive; Cneo AK release: inactive; ERAP1 inh: inactive; esBAF Ring1 qPCR: inactive; Fgf4 repress: inactive; esBAF Bmi1 qPCR: inactive; A549 cytotox: inactive; HepG2 cytotox SP: inactive; HEK293 cytotox SP: inactive

What do the screens show for `FC(F)Oc1ccccc1/C=N/Nc1nc2ccccc2o1`?
esBAF inh: 59; HIV Env fusion: inactive; Wnt bcat act: inactive; Cneo AK release: inactive; ERAP1 inh: inactive; esBAF Ring1 qPCR: inactive; Fgf4 repress: inactive; esBAF Bmi1 qPCR: inactive; A549 cytotox: inactive; HepG2 cytotox SP: inactive; HEK293 cytotox SP: inactive

How did CCCN1C(=O)c2ccc(C(=O)Nc3cc(C)ccc3O)cc2C1=O do in these assays?
esBAF inh: inactive; HIV Env fusion: inactive; Wnt bcat act: inactive; Cneo AK release: inactive; ERAP1 inh: inactive

Results for Clc1ccc(OCCCCCN2CCCC2)c(Br)c1 ?
esBAF inh: inactive; HIV Env fusion: inactive; MITF TRPM1 HTS: inactive; Wnt bcat act: inactive; Cneo AK release: inactive; ERAP1 inh: inactive

How did Cc1ccc(CN2CC(C(=O)Nc3cc(C)ccn3)CC2=O)cc1 (stereo unspecified) do in these assays?
esBAF inh: 72; HIV Env fusion: inactive; MITF TRPM1 HTS: inactive; Wnt bcat act: inconclusive; ERAP1 inh: inactive; esBAF Ring1 qPCR: inactive; Fgf4 repress: 0.44; esBAF Bmi1 qPCR: inactive; A549 cytotox: inactive; HepG2 cytotox SP: inactive; HEK293 cytotox SP: inactive

How did COc1ccccc1C(=O)Nc1ccc2c(c1)C(=O)N(C)[C@H]1CC[C@H](CC(=O)NCCc3ccncc3)O[C@H]1CO2 do in these assays?
esBAF inh: inactive; HIV Env fusion: inactive; Cneo AK release: inactive; ERAP1 inh: inactive

What do the screens show for `CCc1nc(SCc2ccc(Br)cc2)n[nH]1`?
esBAF inh: 47; HIV Env fusion: inactive; MITF TRPM1 HTS: inactive; Wnt bcat act: inactive; Cneo AK release: inactive; ERAP1 inh: inactive; esBAF Ring1 qPCR: inactive; Fgf4 repress: inactive; esBAF Bmi1 qPCR: inactive; A549 cytotox: inactive; HepG2 cytotox SP: inactive; HEK293 cytotox SP: inactive

How did CC(=O)CC(=O)Nc1ccc(Cl)cn1 do in these assays?
HIV Env fusion: inactive; MITF TRPM1 HTS: inactive; Wnt bcat act: inactive; ERAP1 inh: inactive

What do the screens show for `O=C(CCNS(=O)(=O)c1cccs1)N1CCc2ccccc2C1`?
esBAF inh: 67.8; MITF TRPM1 HTS: inactive; Wnt bcat act: inactive; Cneo AK release: inactive; esBAF Ring1 qPCR: inactive; Fgf4 repress: inactive; esBAF Bmi1 qPCR: inactive; A549 cytotox: inactive; HepG2 cytotox SP: inactive; HEK293 cytotox SP: inactive

What do the screens show for `COc1ccc2c(c1)CC/C(=C/c1ccccn1)C2=O`?
esBAF inh: 67.8; HIV Env fusion: inactive; MITF TRPM1 HTS: inactive; Wnt bcat act: inactive; Cneo AK release: inactive; ERAP1 inh: inactive; esBAF Ring1 qPCR: inactive; Fgf4 repress: 0.375; esBAF Bmi1 qPCR: inactive; A549 cytotox: inactive; HepG2 cytotox SP: inactive; HEK293 cytotox SP: inactive

How did C[C@H]1CN([C@@H](C)CO)C(=O)c2cc(C#CCN(C)C)cnc2O[C@H]1CN(C)Cc1ccccc1 do in these assays?
esBAF inh: inactive; HIV Env fusion: inactive; Cneo AK release: inactive; ERAP1 inh: inactive

Bioassay records from PubChem BioAssay.
